# Measured values pooled from the literature.
# Each line is one published result; the experiments were not run side by side.
# Matrix: plasma
Compound,species,route,dose,setting,Cmax
CCCCCCCCCC(=O)N[C@@H](Cc1c[nH]c2ccccc12)C(=O)N[C@H](CC(N)=O)C(=O)N[C@@H](CC(=O)O)C(=O)N[C@@H]1C(=O)NCC(=O)N[C@@H](CCCN)C(=O)N[C@@H](CC(=O)O)C(=O)N[C@H](C)C(=O)N[C@@H](CC(=O)O)C(=O)NCC(=O)N[C@H](CO)C(=O)N[C@@H]([C@H](C)CC(=O)O)C(=O)N[C@@H](CC(=O)c2ccccc2N)C(=O)O[C@@H]1C,male Wistar rat,subcutaneous,125 mg/kg,single dose,205000 ng/mL
COc1cc(C2C3=C(COC3=O)N(CCO)c3cc4c(cc32)CCC4)cc(OC)c1OC (stereo not shown),female Sprague-Dawley rat,intraperitoneal,50 mg/kg,,915 ng/mL
Nc1ccn([C@@H]2O[C@H](CO)[C@@H](O)C2(F)F)c(=O)n1,male Sprague-Dawley rat,intraperitoneal,5 mg/kg,,12500 ng/mL
C[C@H]1Oc2cc(cnc2N)-c2c(nn(C)c2C#N)CN(C)C(=O)c2ccc(F)cc21,Sprague-Dawley rat,intravenous,1 mg/kg,single dose,2250 ng/mL
CNC(=O)c1cc(Oc2ccc(NC(=O)Nc3ccc(Cl)c(C(F)(F)F)c3)cc2)ccn1,male Sprague-Dawley rat,oral,100 mg/kg,single dose,956 ng/mL
O=C1CCC(N2Cc3cc(C4CCN(Cc5ccccc5)CC4)ccc3C2=O)C(=O)N1 (stereo not shown),male Sprague-Dawley rat,oral,3 mg/kg,,72.7 ng/mL
COc1nc(-c2cccc(-c3ccccc3)c2C)ccc1CNCCNC(=O)CCCCCCCCCCC(=O)N1CCN(CCNC(=O)c2cc3c(=O)n4cccc(C)c4nc3n(CCc3cccs3)c2=N)CC1,male Sprague-Dawley rat,oral,40 mg/kg,,20.2 ng/mL
C=CC(=O)N1CCC([C@@H]2CCNc3c(C(N)=O)c(-c4ccc(Oc5ccccc5)cc4)nn32)CC1,Sprague-Dawley rat,oral,16 mg/kg,,426 ng/mL
COc1cc(-c2cc(C(C)=O)n3ccccc23)c(OC)cc1Cn1ccnc1,male Sprague-Dawley rat,oral,5 mg/kg,,876 ng/mL
Cc1cc2c(C(N)=O)cccc2n1-c1nc2c(c(NCc3ccccc3)n1)CCCN2,male Sprague-Dawley rat,intravenous,1 mg/kg,single dose,802 ng/mL
C1=C/COCc2cc(ccc2OCCN2CCCC2)Nc2nccc(n2)-c2cccc(c2)COC/1,male Sprague-Dawley rat,oral,36 mg/kg,,333 ng/mL
CCOc1c([C@H](C)n2nc(C)c3c(N)ncnc32)cc(Cl)c(F)c1[C@@H]1CNC(=O)C1,male Sprague-Dawley rat,oral,2 mg/kg,single dose,666 ng/mL
CONC(=O)c1cccc2c1cc(C)n2-c1nc2c(c(NCc3ccccc3)n1)CCCN2,male Sprague-Dawley rat,intravenous,1 mg/kg,single dose,28.2 ng/mL
CCCCC(=O)Nc1ccc(-c2ccc3ncn(CCC)c(=O)c3c2)cn1,male rat,oral,10 mg/kg,,966 ng/mL
COc1ccc(N(Cc2csc(-c3ccccc3)n2)C(=O)CCCCCC(=O)NO)cc1,female Sprague-Dawley rat,oral,30 mg/kg,,4.73 ng/mL
C=CCn1c(=O)c2cnc(Nc3ccc(N4CCN(C)CC4)cc3)nc2n1-c1ccc2c(n1)[C@@](O)(CC)CC2,rat,oral,60 mg/kg,,4 µM
